Measurements of several laboratories.
Lines come from different studies, so protocols differ.
Observed: cell growth or viability

Structure (SMILES)	cell line	technique	time	IC50
CC(O)(CS(=O)(=O)c1ccc(F)cc1)C(=O)Nc1ccc(C#N)c(C(F)(F)F)c1 (stereo not drawn)	LAPC4	MTT	7 days	9 µM
c1csc([I+]c2cccs2)c1	Caco-2	trypan blue	48 h	~0.5 µM
CC1(C)CC[C@]2(C)CC[C@]3(C)C(=CC[C@@H]4[C@@]5(C)CC[C@H](O)C(C)(C)[C@@H]5CC[C@]43C)[C@@H]2C1	RD	WST-1	48 h	93.7 µM
CN1/C(=N/c2ccc(Cl)cc2)c2cc(C(N)=O)nc3c(N)c(Cl)c(N)c1c23	HCC44			23.2 µM
COc1cc2c(Oc3ccc(NC(=O)C4(C(=O)Nc5ccc(F)cc5)CC4)cc3F)ccnc2cc1OCCCN1CCOCC1	RD		72 h	0.22 µM
COc1cc(/C=C/C(=O)/C=C/c2c(C)nn(-c3ccccc3)c2Cl)cc(OC)c1O	LLC-PK1	MTT	72 h	12.9 µM
CCSC(=O)c1ncn2c(=O)n(C)nnc12	U-118-MG	resazurin	7 days	165 µM
CC(C)C[C@H](NC(=O)[C@H](Cc1ccccc1)NC(=O)c1cnccn1)B(O)O	LoVo	ATP luminescence		0.015 µM
CC1Cc2c(O)c(C(=O)N3Cc4ccccc4C3)cc(C(C)C)c2C1=O (stereo not drawn)	UMUC3	ATP luminescence	72 h	70.4 µM
C[C@@H](Oc1cc(-c2cnn(C3CCNCC3)c2)cnc1N)c1c(Cl)ccc(F)c1Cl	RD		72 h	0.49 µM
CS(=O)(=O)c1ccc(-n2cc(C=N/N=c3\[nH]c(-c4ccc(Br)cc4)cs3)c(-c3ccc([N+](=O)[O-])cc3)n2)cc1	F180	MTT	48 h	36.6 µM
CCN(CC)CCNC(=O)c1c(C)[nH]c(/C=C2\C(=O)Nc3ccc(F)cc32)c1C	Swiss-3T3		72 h	4.43 µM
Cc1cc(-c2nc(C(=O)Nc3cc4oc(N5CCOCC5)nc4nc3N3CC[C@@H](O)C3)co2)ccn1	SU-DHL-4		5 days	> 10 µM
COc1cc([C@@H]2c3cc4c(cc3[C@@H](O[C@@H]3O[C@@H]5CO[C@@H](C)O[C@H]5[C@H](O)[C@H]3O)[C@H]3COC(=O)[C@H]23)OCO4)cc(OC)c1O	Caco-2	MTS	72 h	16.5 µM
CS(=O)(=O)c1ccc(-n2cc(/C=N/N=c3\[nH]c(-c4ccc([N+](=O)[O-])cc4)cs3)c(-c3ccc([N+](=O)[O-])cc3)n2)cc1	F180	MTT	48 h	70.6 µM
CNC(=O)c1cc(Oc2ccc(NC(=O)Nc3ccc(Cl)c(C(F)(F)F)c3)cc2)ccn1	Swiss-3T3	SRB		0.427 µM
Cc1ccc(-c2nn(-c3ccc(S(C)(=O)=O)cc3)cc2/C=N\N=c2/[nH]c(-c3ccc([N+](=O)[O-])cc3)cs2)cc1	F180	MTT	48 h	99.5 µM
CC(C)c1cc(C(=O)N2Cc3ccccc3C2)c(O)c2nc[nH]c12	UMUC3	ATP luminescence	72 h	53 µM
O=c1[nH]cc(F)c(=O)[nH]1	RD	WST-1	48 h	21.1 µM
CC(C)c1cc(C(=O)N2Cc3ccccc3C2)c(O)c2c1C(=O)C(F)C2 (stereo not drawn)	UMUC3	ATP luminescence	72 h	69.9 µM
O=c1c(O)c(-c2ccc(O)c(O)c2)oc2cc(O)cc(O)c12	RD	WST-1	48 h	29.8 µM
COc1ccc(/C=C/C(=O)/C=C/c2cn(-c3ccccc3)nc2-c2ccccc2)cc1O	LLC-PK1	MTT	72 h	8.39 µM
COc1cccc2c1C(=O)c1c(O)c3c(c(O)c1C2=O)C[C@@](O)(C(=O)CO)C[C@@H]3O[C@H]1C[C@H](N)[C@H](O)[C@H](C)O1	Caco-2	MTT	24 h	12.3 µM
C=C1Cc2c(O)c(C(=O)N3Cc4ccccc4C3)cc(C(C)C)c2C1=O	UMUC3	ATP luminescence	72 h	> 100 µM

Structure (SMILES)	cell line	technique	time	IC50
O=C(O)CCCc1ccccc1	LoVo	MTT	72 h	> 50 µM
Cc1cc(Nc2ncc(Cl)c(Nc3ccccc3S(=O)(=O)C(C)C)n2)c(OC(C)C)cc1C1CCNCC1	RD		72 h	2.18 µM
CCN(CC)C(=O)c1ncn2c(=O)n(C)nnc12	U-118-MG	resazurin	7 days	80 µM
COc1cc(/C=C/C(=O)/C=C/c2cn(-c3ccccc3)nc2-c2ccccc2)ccc1O	LLC-PK1	MTT	72 h	15.8 µM
CC(C)c1cc(C(=O)N2Cc3ccccc3C2)c(O)c2[nH]nnc12	UMUC3	ATP luminescence	72 h	> 100 µM
CN1C(=O)c2cc(C(N)=O)nc3c(N)c(Cl)c(N)c1c23	HCC44			15.3 µM
CC(C)c1cc(C(=O)N2Cc3ccccc3C2)c(O)c2ccoc12	UMUC3	ATP luminescence	72 h	71.6 µM
COc1cc(Nc2nccc(-c3cnn4nc(OC)ccc34)n2)cc(C(F)(F)F)c1	NCI-H1581	ATP luminescence		0.41 µM
COc1ccc(-c2nn(-c3ccc(S(C)(=O)=O)cc3)cc2/C=N/N=c2\[nH]c(-c3ccc(Br)cc3)cs2)cc1	F180	MTT	48 h	59.6 µM
CCCCN(CCCC)C(=O)c1ncn2c(=O)n(C)nnc12	U-118-MG	resazurin	7 days	62 µM
CC(=O)O[C@H]1C(=O)[C@@]2(C)[C@H]([C@H](OC(=O)c3ccccc3)[C@]3(O)C[C@H](OC(=O)[C@H](O)[C@@H](NC(=O)c4ccccc4)c4ccccc4)C(C)=C1C3(C)C)[C@]1(OC(C)=O)CO[C@@H]1C[C@@H]2O	A2780	fluorescence	72 h	0.00026 µM
CC(C)c1cc(C(=O)N2Cc3ccccc3C2)c(O)c2c1CC=C2	UMUC3	ATP luminescence	72 h	51.3 µM
COc1cc([C@@H]2c3cc4c(cc3[C@@H](O[C@@H]3O[C@@H]5CO[C@@H](C)O[C@H]5[C@H](O)[C@H]3O)[C@H]3COC(=O)[C@H]23)OCO4)cc(OC)c1O	Caco-2	MTS	24 h	21.8 µM
CC(=O)O[C@H]1C(=O)[C@@]2(C)[C@H]([C@H](OC(=O)c3ccccc3)[C@]3(O)C[C@H](OC(=O)[C@H](O)[C@@H](NC(=O)c4ccccc4)c4ccccc4)C(C)=C1C3(C)C)[C@]1(OC(C)=O)CO[C@@H]1C[C@@H]2O	LLC-PK1	MTT	72 h	0.73 µM
O=Cc1ccc(CO)o1	RD	WST-1	48 h	60.6 µM
Cn1nnc2c(C(N)=O)ncn2c1=O	U-118-MG	MTT	72 h	944 µM
Cc1cccc(-n2ncc(Br)c(Br)c2=O)c1	NCI-H1650	resazurin	96 h	0.74 µM
CS(=O)(=O)c1ccc(-n2cc(/C=N/N=c3\[nH]c(-c4ccc(Br)cc4)cs3)c(-c3ccc(Br)cc3)n2)cc1	F180	MTT	48 h	59.8 µM
CCOc1cc(OCC)cc(C(=O)O[C@@H]2CN3Cc4c(cc5c(c4OC)OCO5)[C@@]24C=C[C@H](OC)C[C@@H]34)c1	A2780	WST-1		7.8 µM
CON=C1CCc2c(O)c(C(=O)N3Cc4ccccc4C3)cc(C(C)C)c21	UMUC3	ATP luminescence	72 h	78.2 µM
Cn1nnc2c(-c3ccccc3)ncn2c1=O	U-118-MG	resazurin	7 days	3 µM
C[C@@H]1[C@H](O)[C@@H](C)/C=C/C=C/C=C/C=C/C=C/C=C/C=C/[C@H](O[C@@H]2O[C@H](C)[C@@H](O)[C@H](N)[C@@H]2O)C[C@@H]2O[C@](O)(C[C@@H](O)C[C@@H](O)[C@H](O)CC[C@@H](O)C[C@@H](O)CC(=O)O[C@H]1C)C[C@H](O)[C@H]2C(=O)O	LLC-PK1	neutral red	48 h	0.6 µg/mL
COc1ccc(-c2nn(-c3ccc(S(C)(=O)=O)cc3)cc2C=N/N=c2\[nH]c(-c3ccc([N+](=O)[O-])cc3)cs2)cc1	F180	MTT	48 h	28.5 µM
COc1cc(/C=C/C(=O)/C=C/c2c(C)nn(-c3cccc([N+](=O)[O-])c3)c2Cl)cc(OC)c1O	LLC-PK1	MTT	72 h	15.4 µM
